Assay results from ChEMBL document CHEMBL1138179, “Discovery of a novel nonphosphorylated pentapeptide motif displaying high affinity for Grb2-SH2 domain by the utilization of 3'-substituted tyrosine derivatives” (J Med Chem, 2006).
Numbered stars: 1 amine (or outer) side, 2 acyl side, 3 side chain; on linkers, the order of the positions; unused ones are H or OH. Bridge positions count the residues as written; N and C are the ends. Square brackets hold non-standard residues; d marks the D form. Peptide text beside a SMILES is read from it. Tyr(3-NO2) = N[C@@H](Cc1ccc(O)c([N+](=O)[O-])c1)C(=O)O; X1 = O=C(O)c1cc(C[C@H](N[*:1])C(=O)[*:2])ccc1O; Tyr(3-OMe) = COc1cc(C[C@H](N)C(=O)O)ccc1O; Tyr(3-NH2) = Nc1cc(C[C@H](N)C(=O)O)ccc1O; Dopa = N[C@@H](Cc1ccc(O)c(O)c1)C(=O)O; Gla = N[C@@H](CC(C(=O)O)C(=O)O)C(=O)O; Aad = N[C@@H](CCCC(=O)O)C(=O)O; Ac6c = NC1(C(=O)O)CCCCC1; Ava = NCCCCC(=O)O; βAla = NCCC(=O)O

Tested on: MDA-MB-453
Test: cells
Conditions: Homo sapiens

CC(C)C[C@@H]1NC(=O)[C@H](CC(C(=O)O)C(=O)O)NC(=O)C[S+]([O-])C[C@@H](C(N)=O)NC(=O)CCCCNC(=O)[C@H](CC(N)=O)NC(=O)C2(CCCCC2)NC(=O)[C@H](Cc2ccc(O)c(N)c2)NC1=O (stereo partly drawn) was tested. Which IC50 did it give?
The IC50 was 19 nM.

Target: Growth factor receptor-bound protein 2 (Homo sapiens, UniProt P62993)
Sequence (P62993 whole entry, the tested form may be a part): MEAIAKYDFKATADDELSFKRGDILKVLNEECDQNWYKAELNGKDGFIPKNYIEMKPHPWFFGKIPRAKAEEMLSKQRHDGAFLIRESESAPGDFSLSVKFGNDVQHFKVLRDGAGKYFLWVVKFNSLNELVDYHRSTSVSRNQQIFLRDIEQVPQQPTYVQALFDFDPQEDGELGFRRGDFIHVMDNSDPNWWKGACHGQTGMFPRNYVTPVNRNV
Test: Inhibition of recombinant GRB2-SH2 domain
Conditions: not given
Procedure, shortened: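 Competitive SPR (BIAcore 3000): inhibitor premixed with recombinant Grb2-SH2 protein; binding at equilibrium measured to immobilized biotinylated SHC pTyr317 phosphopeptide (biotinyl-DDPS-pY-VNVQ). IC50 = concentration giving half-maximal competition; mean of at least two independent experiments.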

Which IC50 does the source give for CC(C)C[C@@H]1NC(=O)[C@H](CC(C(=O)O)C(=O)O)NC(=O)C[S+]([O-])C[C@H](C(N)=O)NC(=O)CCNC(=O)[C@H](CC(N)=O)NC(=O)C2(CCCCC2)NC(=O)[C@H](Cc2ccc(O)c(N)c2)NC1=O (stereo partly drawn) here?
The IC50 was 11.2 µM.

Which IC50 does the source give for CC(C)C[C@@H]1NC(=O)[C@H](CC(C(=O)O)C(=O)O)NC(=O)C[S+]([O-])C[C@@H](C(N)=O)NC(=O)CCCCNC(=O)[C@H](CC(N)=O)NC(=O)C2(CCCCC2)NC(=O)[C@H](Cc2ccc(O)c(N)c2)NC1=O (stereo partly drawn) here?
The IC50 was 0.058 µM.

How did the IC50 turn out when CC(C)C[C@@H]1NC(=O)[C@H](CCCC(=O)O)NC(=O)C[S+]([O-])C[C@H](C(N)=O)NC(=O)CCCCNC(=O)[C@H](CC(N)=O)NC(=O)C2(CCCCC2)NC(=O)[C@H](Cc2ccc(O)c(N)c2)NC1=O (stereo partly drawn) was run?
The IC50 was 14 µM.

Which IC50 does the source give for CC(C)C[C@@H]1NC(=O)[C@H](CC(C(=O)O)C(=O)O)NC(=O)C[S+]([O-])C[C@H](C(N)=O)NC(=O)[C@H](CC(N)=O)NC(=O)C2(CCCCC2)NC(=O)[C@H](Cc2ccc(O)c(N)c2)NC1=O (stereo partly drawn) here?
The IC50 was 200 µM.

Which IC50 does the source give for CC(C)C[C@@H]1NC(=O)[C@H](CC(C(=O)O)C(=O)O)NC(=O)C[S+]([O-])C[C@H](C(N)=O)NC(=O)CCCCNC(=O)[C@H](CC(N)=O)NC(=O)C2(CCCCC2)NC(=O)[C@H](Cc2ccc(O)c(N)c2)NC1=O (stereo partly drawn) here?
The IC50 was 1.55 µM.

Which IC50 does the source give for CC(C)C[C@@H]1NC(=O)[C@H](CCCC(=O)O)NC(=O)C[S+]([O-])C[C@H](C(N)=O)NC(=O)CCCCNC(=O)[C@H](CC(N)=O)NC(=O)C2(CCCCC2)NC(=O)[C@H](Cc2ccc(O)cc2)NC1=O (stereo partly drawn) here?
The IC50 was 1000 µM.

CC(C)C[C@@H]1NC(=O)[C@H](CCCC(=O)O)NC(=O)C[S+]([O-])C[C@@H](C(N)=O)NC(=O)CCCCNC(=O)[C@H](CC(N)=O)NC(=O)C2(CCCCC2)NC(=O)[C@H](Cc2ccc(O)cc2)NC1=O (stereo partly drawn) was tested. Which IC50 did it give?
Its IC50 is 77 µM.

CC(C)C[C@@H]1NC(=O)[C@H](CCCC(=O)O)NC(=O)C[S+]([O-])C[C@H](C(N)=O)NC(=O)CCCCNC(=O)[C@H](CC(N)=O)NC(=O)C2(CCCCC2)NC(=O)[C@H](Cc2ccc(O)c(C(=O)O)c2)NC1=O (stereo partly drawn) was tested. Which IC50 did it give?
Its IC50 is 212 µM.

Which IC50 does the source give for COc1cc(C[C@@H]2NC(=O)[C@H](CC(C)C)NC(=O)[C@H](CCCC(=O)O)NC(=O)C[S+]([O-])C[C@@H](C(N)=O)NC(=O)CCCCNC(=O)[C@H](CC(N)=O)NC(=O)C3(CCCCC3)NC2=O)ccc1O (stereo partly drawn) here?
The IC50 was 97 µM.

CC(C)C[C@@H]1NC(=O)[C@H](CC(C(=O)O)C(=O)O)NC(=O)C[S+]([O-])C[C@@H](C(N)=O)NC(=O)[C@H](CC(N)=O)NC(=O)C2(CCCCC2)NC(=O)[C@H](Cc2ccc(O)c(N)c2)NC1=O (stereo partly drawn) was tested. Which IC50 did it give?
The IC50 was 9.7 µM.

For CC(C)C[C@@H]1NC(=O)[C@H](CCCC(=O)O)NC(=O)C[S+]([O-])C[C@@H](C(N)=O)NC(=O)CCCCNC(=O)[C@H](CC(N)=O)NC(=O)C2(CCCCC2)NC(=O)[C@H](Cc2ccc(O)c(C(=O)O)c2)NC1=O (stereo partly drawn), which IC50 is on record?
The IC50 was 16 µM.

For CC(C)C[C@@H]1NC(=O)[C@H](CC(C(=O)O)C(=O)O)NC(=O)C[S+]([O-])C[C@@H](C(N)=O)NC(=O)CCNC(=O)[C@H](CC(N)=O)NC(=O)C2(CCCCC2)NC(=O)[C@H](Cc2ccc(O)c(N)c2)NC1=O (stereo partly drawn), which IC50 is on record?
The IC50 was 0.36 µM.

Which IC50 does the source give for CC(C)C[C@@H]1NC(=O)[C@H](CCCC(=O)O)NC(=O)C[S+]([O-])C[C@H](C(N)=O)NC(=O)CCCCNC(=O)[C@H](CC(N)=O)NC(=O)C2(CCCCC2)NC(=O)[C@H](Cc2ccc(O)c(O)c2)NC1=O (stereo partly drawn) here?
The IC50 was 550 µM.

CC(C)C[C@@H]1NC(=O)[C@H](CCCC(=O)O)NC(=O)C[S+]([O-])C[C@@H](C(N)=O)NC(=O)CCCCNC(=O)[C@H](CC(N)=O)NC(=O)C2(CCCCC2)NC(=O)[C@H](Cc2ccc(O)c(O)c2)NC1=O (stereo partly drawn) was tested. Which IC50 did it give?
Its IC50 is 87 µM.

CC(C)C[C@@H]1NC(=O)[C@H](CCCC(=O)O)NC(=O)C[S+]([O-])C[C@@H](C(N)=O)NC(=O)CCCCNC(=O)[C@H](CC(N)=O)NC(=O)C2(CCCCC2)NC(=O)[C@H](Cc2ccc(O)c([N+](=O)[O-])c2)NC1=O (stereo partly drawn) was tested. Which IC50 did it give?
Its IC50 is 25 µM.

How did the IC50 turn out when CC(C)C[C@@H]1NC(=O)[C@H](CCCC(=O)O)NC(=O)C[S+]([O-])C[C@@H](C(N)=O)NC(=O)CCCCNC(=O)[C@H](CC(N)=O)NC(=O)C2(CCCCC2)NC(=O)[C@H](Cc2ccc(O)c(N)c2)NC1=O (stereo partly drawn) was run?
The IC50 was 3.9 µM.

How did the IC50 turn out when CC(C)C[C@@H]1NC(=O)[C@H](CCCC(=O)O)NC(=O)C[S+]([O-])C[C@H](C(N)=O)NC(=O)CCCCNC(=O)[C@H](CC(N)=O)NC(=O)C2(CCCCC2)NC(=O)[C@H](Cc2ccc(O)c([N+](=O)[O-])c2)NC1=O (stereo partly drawn) was run?
Its IC50 is 265 µM.

With COc1cc(C[C@@H]2NC(=O)[C@H](CC(C)C)NC(=O)[C@H](CCCC(=O)O)NC(=O)C[S+]([O-])C[C@H](C(N)=O)NC(=O)CCCCNC(=O)[C@H](CC(N)=O)NC(=O)C3(CCCCC3)NC2=O)ccc1O (stereo partly drawn) as the compound, how does the IC50 read?
The IC50 was > 1000 µM.

CC(C)C[C@@H]1NC(=O)[C@H](CCCC(=O)O)NC(=O)CSC[C@@H](C(N)=O)NC(=O)CCCCNC(=O)[C@H](CC(N)=O)NC(=O)C2(CCCCC2)NC(=O)[C@H](Cc2ccc(O)cc2)NC1=O ({CH2CO}-[Aad]LY[Ac6c]N[Ava]C-NH2; thioether N-7) was tested. Which IC50 did it give?
Its IC50 is 93 µM.

How did the IC50 turn out when CC(C)C[C@@H]1NC(=O)[C@H](CCCC(=O)O)NC(=O)CSC[C@@H](C(N)=O)NC(=O)CCCCNC(=O)[C@H](CC(N)=O)NC(=O)C2(CCCCC2)NC(=O)[C@H](Cc2ccc(O)c(O)c2)NC1=O ({CH2CO}-[Aad]L[Dopa][Ac6c]N[Ava]C-NH2; thioether N-7) was run?
Its IC50 is 135 µM.

With CC(C)C[C@@H]1NC(=O)[C@H](CCCC(=O)O)NC(=O)CSC[C@@H](C(N)=O)NC(=O)CCCCNC(=O)[C@H](CC(N)=O)NC(=O)C2(CCCCC2)NC(=O)[C@H](Cc2ccc(O)c(N)c2)NC1=O ({CH2CO}-[Aad]L[Tyr(3-NH2)][Ac6c]N[Ava]C-NH2; thioether N-7) as the compound, how does the IC50 read?
Its IC50 is 8.9 µM.

CC(C)C[C@@H]1NC(=O)[C@H](CCCC(=O)O)NC(=O)CSC[C@@H](C(N)=O)NC(=O)CCCCNC(=O)[C@H](CC(N)=O)NC(=O)C2(CCCCC2)NC(=O)[C@H](Cc2ccc(O)c([N+](=O)[O-])c2)NC1=O ({CH2CO}-[Aad]L[Tyr(3-NO2)][Ac6c]N[Ava]C-NH2; thioether N-7) was tested. Which IC50 did it give?
Its IC50 is 182 µM.

For COc1cc(C[C@@H]2NC(=O)[C@H](CC(C)C)NC(=O)[C@H](CCCC(=O)O)NC(=O)CSC[C@@H](C(N)=O)NC(=O)CCCCNC(=O)[C@H](CC(N)=O)NC(=O)C3(CCCCC3)NC2=O)ccc1O ({CH2CO}-[Aad]L[Tyr(3-OMe)][Ac6c]N[Ava]C-NH2; thioether N-7), which IC50 is on record?
The IC50 was 245 µM.

With CC(C)C[C@@H]1NC(=O)[C@H](CCCC(=O)O)NC(=O)CSC[C@@H](C(N)=O)NC(=O)CCCCNC(=O)[C@H](CC(N)=O)NC(=O)C2(CCCCC2)NC(=O)[C@H](Cc2ccc(O)c(C(=O)O)c2)NC1=O ({CH2CO}-[Aad]L[X1][Ac6c]N[Ava]C-NH2; thioether N-7) as the compound, how does the IC50 read?
The IC50 was 88 µM.

How did the IC50 turn out when CC(C)C[C@@H]1NC(=O)[C@H](CC(C(=O)O)C(=O)O)NC(=O)CSC[C@@H](C(N)=O)NC(=O)[C@H](CC(N)=O)NC(=O)C2(CCCCC2)NC(=O)[C@H](Cc2ccc(O)c(N)c2)NC1=O ({CH2CO}-[Gla]L[Tyr(3-NH2)][Ac6c]NC-NH2; thioether N-6) was run?
The IC50 was 22.5 µM.

For CC(C)C[C@@H]1NC(=O)[C@H](CC(C(=O)O)C(=O)O)NC(=O)CSC[C@@H](C(N)=O)NC(=O)CCCCNC(=O)[C@H](CC(N)=O)NC(=O)C2(CCCCC2)NC(=O)[C@H](Cc2ccc(O)c(N)c2)NC1=O ({CH2CO}-[Gla]L[Tyr(3-NH2)][Ac6c]N[Ava]C-NH2; thioether N-7), which IC50 is on record?
The IC50 was 0.19 µM.

CC(C)C[C@@H]1NC(=O)[C@H](CC(C(=O)O)C(=O)O)NC(=O)CSC[C@@H](C(N)=O)NC(=O)CCNC(=O)[C@H](CC(N)=O)NC(=O)C2(CCCCC2)NC(=O)[C@H](Cc2ccc(O)c(N)c2)NC1=O ({CH2CO}-[Gla]L[Tyr(3-NH2)][Ac6c]N[βAla]C-NH2; thioether N-7) was tested. Which IC50 did it give?
The IC50 was 1.02 µM.
